ChEMBL document CHEMBL1123285, “Substituted 1-benzylimidazole-2-thiols as potent and orally active inhibitors of dopamine beta-hydroxylase” (J Med Chem, 1986)
pKi: −log10 of the molar value.

What was measured:
[1] = tested on: Rattus norvegicus; test: In vivo evaluation ot the compound in spontaneously hypertensive rats for the mean arterial blood pressure; format: functional
Method in brief: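 Conscious SHR anesthetized with Brevital Na (10 mg/kg, iv) and femoral artery cannulated to a pressure transducer. After 1-h recovery, baseline MAP taken every 15 min for 1 h. Dosed 50 mg/kg ip unless noted, then MAP recorded every 15–30 min for 4 h. Value at 150 min postdose, mean ± SEM.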

[2] = tested on: Rattus norvegicus; test: DBH inhibitory activity was measured as dopamine levels in mesenteric artery at dose of 25 mg/kg, po.; format: functional, organism-based; design: dose 25 mg/kg
Method in brief: (§1)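 SHR (N = 5) dosed orally twice, about 18 h apart, with vehicle (5% PEG 400 in 1% methocel) or drug at the stated dose. Killed 2 h after the second dose. Mesenteric artery homogenized. Catecholamines measured by COMT methylation with [methyl-3H]-S-adenosylmethionine, chromatographic separation of methylated amines and scintillation counting. Mean ± SEM.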

[3] = tested on: Rattus norvegicus; test: DBH inhibitory activity was measured as NE levels in mesenteric artery at dose of 50 mg/kg, po; format: functional, organism-based; design: dose 50 mg/kg; method in brief: as §1
[4] = tested on: Rattus norvegicus; test: DBH inhibitory activity was measured as dopamine levels in mesenteric artery at dose of 25 mg/kg, po; format: functional, organism-based; design: dose 25 mg/kg; method in brief: as §1
[5] = Ratio of dopamine to that of NE levels in mesenteric artery measured at 100 mg/kg po; format: functional
Method in brief: (§2)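 Spontaneously hypertensive rats (N = 5) got two oral doses about 18 h apart, either vehicle (5% PEG 400 in 1% methocel) or drug in vehicle, and were killed 2 h after the second dose. The mesenteric artery was homogenized. Dopamine and NE were measured by catechol O-methyltransferase methylation with [methyl-3H]-S-adenosylmethionine, then chromatographic separation and scintillation counting. Values are mean ± SEM.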

[6] = tested on: Rattus norvegicus; test: DBH inhibitory activity was measured as dopamine levels in mesenteric artery at dose of 100 mg/kg, po; format: functional, organism-based; design: dose 100 mg/kg; method in brief: as §1
[7] = tested on: Rattus norvegicus; test: DBH inhibitory activity was measured as NE levels in mesenteric artery at dose of 25 mg/kg, po; format: functional, organism-based; design: dose 25 mg/kg; method in brief: as §1
[8] = In vivo evaluation ot the compound in spontaneously hypertensive rats for the catecholamine levels by taking the ratio of copamine to norepinephrine; format: functional; method in brief: as §2
[9] = biological target: T1, Dopamine beta-hydroxylase (Bos taurus, UniProt P15101); test: Binding affinity towards Dopamine beta hydroxylase using tyramine substrate at pH 4.5 in the absence of fumarate
T1 sequence (P15101 whole entry): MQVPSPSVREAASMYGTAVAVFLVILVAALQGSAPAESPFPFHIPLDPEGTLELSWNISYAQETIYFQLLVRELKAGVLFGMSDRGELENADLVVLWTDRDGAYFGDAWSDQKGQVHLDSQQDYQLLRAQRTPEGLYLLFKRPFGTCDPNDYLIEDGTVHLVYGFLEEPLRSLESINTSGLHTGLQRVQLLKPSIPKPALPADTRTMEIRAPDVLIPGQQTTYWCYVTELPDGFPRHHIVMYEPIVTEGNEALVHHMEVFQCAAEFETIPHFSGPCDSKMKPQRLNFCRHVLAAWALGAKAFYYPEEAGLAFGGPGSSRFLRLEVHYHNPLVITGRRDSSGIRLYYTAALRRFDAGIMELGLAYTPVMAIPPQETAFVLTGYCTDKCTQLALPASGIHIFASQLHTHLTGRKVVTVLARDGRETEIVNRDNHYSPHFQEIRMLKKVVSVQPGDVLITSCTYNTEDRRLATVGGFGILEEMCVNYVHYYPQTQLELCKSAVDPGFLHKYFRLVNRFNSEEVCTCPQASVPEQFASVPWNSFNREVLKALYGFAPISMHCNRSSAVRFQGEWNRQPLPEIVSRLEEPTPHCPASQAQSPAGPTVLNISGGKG
Method in brief: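 Homogeneous bovine DBH (sp act. 30–42 U/mg at pH 5.0), tyramine as substrate, pH 4.5, no fumarate. Conditions: 50 mM sodium acetate, ionic strength 0.2, 200 μg/mL bovine catalase, 10 μM Cu²⁺, 10 mM ascorbic acid, 37 °C. Km apparent for tyramine 3.0 mM. Ki fitted with Cleland programs; mean ± SEM.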

[10] = Ratio of dopamine to that of NE levels in mesenteric artery measured at 25 mg/kg po; format: functional; method in brief: as §2
[11] = tested on: Rattus norvegicus; test: DBH inhibitory activity was measured as NE levels in mesenteric artery at dose of 100 mg/kg, po; format: functional, organism-based; design: dose 100 mg/kg; method in brief: as §1
[12] = Ratio of dopamine to that of NE levels in mesenteric artery measured at 50 mg/kg po; format: functional
[13] = In vivo evaluation ot the compound in spontaneously hypertensive rats for the catecholamine levels by taking the ratio of dopamine to norepinephrine; format: functional; method in brief: as §1

Oc1ccc(Cn2cc[nH]c2=S)cc1
MAP [1]: 137 mmHg

Fc1cc(F)cc(Cn2cc[nH]c2=S)c1
Level [2]: 0.765 µg of tissue
Level [3]: 4 µg of tissue
Level [4]: 0.3 µg of tissue
Ratio [5]: 0.378
Level [6]: 1.06 µg of tissue
Level [7]: 4.94 µg of tissue
Ratio [8]: 0.208
pKi [9]: 7.39
Ratio [10]: 0.155
Level [11]: 3.05 µg of tissue
MAP [1]: 105 mmHg
Ratio [12]: 0.204

CCCCc1ccc(C(=O)O)nc1 [FUSARIC ACID]
pKi [9]: 6.83
Ratio [12]: 0.109

Oc1c(F)cc(Cn2cc[nH]c2=S)cc1F
pKi [9]: 8.24
Ratio [13]: 0.082
MAP [1]: 137 mmHg
